In publication PMC3179183 (Bioorganic & medicinal chemistry letters, 2010):
pEC50: −log10 of the molar value. Where two headings read alike, the source gives them in different places.

How the values were obtained:
[1] = target: T1, M1 (Homo sapiens, UniProt P11229); conditions: read-out: M1 EC50, cited from earlier work
T1 sequence (P11229 1-460): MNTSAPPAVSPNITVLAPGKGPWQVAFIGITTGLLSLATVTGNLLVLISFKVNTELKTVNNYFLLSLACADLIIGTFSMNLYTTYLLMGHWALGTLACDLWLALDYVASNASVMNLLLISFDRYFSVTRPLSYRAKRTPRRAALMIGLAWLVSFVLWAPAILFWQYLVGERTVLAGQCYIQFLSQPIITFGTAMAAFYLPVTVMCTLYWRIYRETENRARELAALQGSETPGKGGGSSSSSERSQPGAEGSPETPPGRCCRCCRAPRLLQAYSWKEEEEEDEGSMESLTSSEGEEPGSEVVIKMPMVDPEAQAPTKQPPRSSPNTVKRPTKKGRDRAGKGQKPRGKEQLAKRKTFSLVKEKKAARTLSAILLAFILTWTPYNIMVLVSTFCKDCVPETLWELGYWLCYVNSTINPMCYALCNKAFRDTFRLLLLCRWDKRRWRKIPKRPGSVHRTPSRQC

[2] = target: T2, M2 (Homo sapiens, UniProt P08172); conditions: read-out: M2 EC50, cited from earlier work
T2 sequence (P08172 1-466): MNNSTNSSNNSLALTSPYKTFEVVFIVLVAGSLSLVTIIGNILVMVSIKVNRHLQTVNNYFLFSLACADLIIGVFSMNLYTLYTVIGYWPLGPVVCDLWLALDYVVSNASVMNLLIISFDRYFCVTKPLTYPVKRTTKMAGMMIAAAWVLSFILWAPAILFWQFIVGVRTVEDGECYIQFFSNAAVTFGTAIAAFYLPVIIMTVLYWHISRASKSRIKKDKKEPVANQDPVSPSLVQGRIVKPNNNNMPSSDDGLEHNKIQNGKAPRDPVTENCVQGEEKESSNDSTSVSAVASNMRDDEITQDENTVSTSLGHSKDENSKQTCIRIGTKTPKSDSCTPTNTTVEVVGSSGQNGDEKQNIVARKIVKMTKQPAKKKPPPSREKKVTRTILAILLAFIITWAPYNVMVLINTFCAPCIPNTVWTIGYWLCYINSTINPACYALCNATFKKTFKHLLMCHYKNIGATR

[3] = cited from earlier work
[4] = target: T3, M3 (Homo sapiens, UniProt P20309); conditions: read-out: M3 EC50, cited from earlier work
[5] = in words; cited from earlier work
[6] = target: T4, M4 (Homo sapiens, UniProt P08173); conditions: read-out: M4 EC50, cited from earlier work
T4 sequence (P08173 1-479): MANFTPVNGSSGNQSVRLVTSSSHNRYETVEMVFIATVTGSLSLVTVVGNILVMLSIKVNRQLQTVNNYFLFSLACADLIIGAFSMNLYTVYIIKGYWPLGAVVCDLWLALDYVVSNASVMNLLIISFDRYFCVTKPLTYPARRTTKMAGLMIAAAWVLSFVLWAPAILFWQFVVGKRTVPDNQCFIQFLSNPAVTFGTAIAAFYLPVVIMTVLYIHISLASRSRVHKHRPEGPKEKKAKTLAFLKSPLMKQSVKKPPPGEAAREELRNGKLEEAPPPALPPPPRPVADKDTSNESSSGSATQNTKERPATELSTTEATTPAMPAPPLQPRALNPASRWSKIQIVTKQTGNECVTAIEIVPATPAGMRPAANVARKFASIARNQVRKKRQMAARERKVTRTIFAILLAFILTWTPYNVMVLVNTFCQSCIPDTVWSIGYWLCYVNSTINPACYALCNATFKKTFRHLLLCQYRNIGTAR

[7] = target: T5, M5 (Homo sapiens, UniProt P08912); assay type: cell-based; conditions: single point 10 µM, M5-CHO cells
T5 sequence (P08912 1-532): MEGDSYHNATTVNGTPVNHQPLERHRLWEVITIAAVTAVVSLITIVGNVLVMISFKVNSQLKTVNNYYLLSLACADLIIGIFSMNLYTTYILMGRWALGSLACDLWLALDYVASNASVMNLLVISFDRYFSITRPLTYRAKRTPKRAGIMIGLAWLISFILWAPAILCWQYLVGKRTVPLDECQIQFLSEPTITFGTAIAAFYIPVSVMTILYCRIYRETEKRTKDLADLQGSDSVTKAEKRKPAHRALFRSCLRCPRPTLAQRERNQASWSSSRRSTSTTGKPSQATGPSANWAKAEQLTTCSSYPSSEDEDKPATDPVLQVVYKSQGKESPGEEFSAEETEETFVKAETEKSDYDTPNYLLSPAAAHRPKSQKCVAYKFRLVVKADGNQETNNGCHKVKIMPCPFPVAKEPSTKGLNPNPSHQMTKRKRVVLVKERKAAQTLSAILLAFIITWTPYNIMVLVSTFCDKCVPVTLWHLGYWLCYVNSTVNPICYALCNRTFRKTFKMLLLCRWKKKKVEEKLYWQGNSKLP

[8] = target: T5, M5; assay: M5 PAM activity, mobilization of intracellular calcium in M5 CHO cells; assay type: cell-based
[9] = target: T5, M5; assay: Human M5 ACh fold-shift assay at 30 µM; assay type: cell-based
[10] = target: T4, M4; assay: 30 µM fold-shift selectivity assay, M4; assay type: cell-based
Summary of the method: (§1)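 Intracellular calcium mobilization in CHO cells expressing the receptor co-transfected with Gqi5 to couple it to calcium signalling. Test compound at a fixed 30 µM, read as the fold-shift of the acetylcholine concentration-response. Data are means from at least three independent determinations.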

[11] = target: T3, M3; assay: 30 µM fold-shift selectivity assay, M3; assay type: cell-based
Summary of the method: (§2)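 Intracellular calcium mobilization in CHO cells expressing the receptor. Test compound at a fixed 30 µM, read as the fold-shift of the acetylcholine concentration-response. Data are means from at least three independent determinations.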

[12] = target: T2, M2; assay: 30 µM fold-shift selectivity assay, M2; assay type: cell-based
Summary of the method: as §1

[13] = target: T1, M1; assay: 30 µM fold-shift selectivity assay, M1; assay type: cell-based
Summary of the method: as §2

[14] = target: H1 (Homo sapiens, UniProt P35367); assay: Ancillary pharmacology panel, H1; assay type: binding; conditions: same assay panel; significant = >50% inhibition at 10 µM
[15] = target: NET (Homo sapiens, UniProt P23975); assay: Ancillary pharmacology panel, NET; assay type: binding; conditions: same assay panel; significant = >50% inhibition at 10 µM
[16] = Ancillary pharmacology panel; assay type: binding
[17] = target: T5, M5; conditions: read-out: M5 EC50; vs. M2–M5; cited from earlier work

T3 sequence (P20309 whole entry): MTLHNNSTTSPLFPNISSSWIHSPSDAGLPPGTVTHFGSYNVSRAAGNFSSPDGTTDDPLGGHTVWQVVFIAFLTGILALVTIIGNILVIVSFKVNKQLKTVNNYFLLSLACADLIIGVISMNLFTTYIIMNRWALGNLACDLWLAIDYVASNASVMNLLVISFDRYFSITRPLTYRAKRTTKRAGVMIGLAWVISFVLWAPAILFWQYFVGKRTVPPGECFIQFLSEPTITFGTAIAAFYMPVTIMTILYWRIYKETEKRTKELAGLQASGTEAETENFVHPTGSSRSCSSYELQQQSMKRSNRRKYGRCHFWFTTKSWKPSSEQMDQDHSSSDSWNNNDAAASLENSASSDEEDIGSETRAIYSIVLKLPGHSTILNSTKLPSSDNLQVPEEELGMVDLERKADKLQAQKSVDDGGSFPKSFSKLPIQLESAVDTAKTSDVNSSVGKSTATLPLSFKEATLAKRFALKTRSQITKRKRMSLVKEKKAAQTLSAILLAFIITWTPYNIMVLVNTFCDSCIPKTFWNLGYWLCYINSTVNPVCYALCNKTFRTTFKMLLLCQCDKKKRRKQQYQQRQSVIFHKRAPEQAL
Chain of H1 (P35367 whole entry): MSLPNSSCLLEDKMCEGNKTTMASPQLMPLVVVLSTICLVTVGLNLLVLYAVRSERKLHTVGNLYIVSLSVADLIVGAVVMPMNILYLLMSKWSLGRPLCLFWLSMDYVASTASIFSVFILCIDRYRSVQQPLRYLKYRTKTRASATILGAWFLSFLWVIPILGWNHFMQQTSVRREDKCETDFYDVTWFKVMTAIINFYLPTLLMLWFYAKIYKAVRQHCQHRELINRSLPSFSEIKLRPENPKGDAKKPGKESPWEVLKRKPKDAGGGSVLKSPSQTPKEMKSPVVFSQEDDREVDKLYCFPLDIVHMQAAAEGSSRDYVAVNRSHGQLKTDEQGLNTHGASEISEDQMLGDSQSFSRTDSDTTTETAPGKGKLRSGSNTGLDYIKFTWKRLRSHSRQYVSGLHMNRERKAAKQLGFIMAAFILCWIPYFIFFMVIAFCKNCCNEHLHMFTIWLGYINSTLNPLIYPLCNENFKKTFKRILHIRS
Chain of NET (P23975 whole entry): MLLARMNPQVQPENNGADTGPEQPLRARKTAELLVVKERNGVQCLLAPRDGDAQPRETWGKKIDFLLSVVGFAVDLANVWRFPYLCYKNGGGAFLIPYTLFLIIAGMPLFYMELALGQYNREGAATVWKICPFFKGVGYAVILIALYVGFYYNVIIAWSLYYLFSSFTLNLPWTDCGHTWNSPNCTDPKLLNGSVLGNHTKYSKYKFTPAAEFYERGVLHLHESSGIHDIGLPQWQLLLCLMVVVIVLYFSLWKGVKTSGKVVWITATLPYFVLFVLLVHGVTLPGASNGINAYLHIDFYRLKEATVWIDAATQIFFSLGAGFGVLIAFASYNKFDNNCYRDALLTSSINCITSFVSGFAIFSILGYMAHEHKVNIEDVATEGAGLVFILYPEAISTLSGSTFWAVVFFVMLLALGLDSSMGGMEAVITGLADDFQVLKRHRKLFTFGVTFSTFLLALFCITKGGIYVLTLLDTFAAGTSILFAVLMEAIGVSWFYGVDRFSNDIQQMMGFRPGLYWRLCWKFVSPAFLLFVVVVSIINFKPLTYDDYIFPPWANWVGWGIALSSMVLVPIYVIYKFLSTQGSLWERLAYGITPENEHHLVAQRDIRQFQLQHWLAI

## O=C1C(=O)N(Cc2ccc(-c3ccccc3)cc2)c2ccc(OC(F)(F)F)cc21 [compound 4]
[1]; vs. M1–M4
  pEC50: < 4.52
[2]; vs. M1–M4
  pEC50: < 4.52
[3]
  logP: > 4.5
[4]; vs. M1–M4
  pEC50: < 4.52
[5]
  solubility: limited solubility
[6]; vs. M1–M4
  pEC50: < 4.52

## CN(C)CCOc1ccc2c(c1)C(=O)C(=O)N2Cc1ccc(-c2ccccc2)cc1 [10gg]
[7]
  ability to potentiate an EC20 of ACh: did decrease the ACh EC20

## O=C1C(=O)N(Cc2ccc(-c3cccnc3)cn2)c2ccc(OC(F)(F)F)cc21 [21b]
[8]
  M5 PAM activity (in words): devoid of M5 PAM activity

## O=C1C(=O)N(Cc2ccc(-c3ccccc3)nc2)c2ccc(OC(F)(F)F)cc21 [22a]
[9]
  allosteric agonism: ~ 20%
[10]
  effect on M4, fold-shift selectivity: neither 22a nor 27b showed any significant effect
[11]
  effect on M3, fold-shift selectivity: neither 22a nor 27b showed any significant effect
[12]
  effect on M2, fold-shift selectivity: neither 22a nor 27b showed any significant effect
[13]
  effect on M1, fold-shift selectivity: neither 22a nor 27b showed any significant effect

## O=C1C(=O)N(Cc2ccc3c(c2)OCO3)c2ccc(OC(F)(F)F)cc21 [compound 13]
[8]
  M5 PAM activity (in words): highly efficacious M5 PAM of comparable potency to 4

## O=C1C(=O)N(Cc2ccc(-c3ccncc3)cn2)c2ccc(OC(F)(F)F)cc21 [21c]
[8]
  M5 PAM activity (in words): devoid of M5 PAM activity

## O=C1C(=O)N(Cc2ccc(Oc3cccc(F)n3)cc2)c2ccc(OC(F)(F)F)cc21 [27b]
[14]
  activity at H1: significant activity
[15]
  activity at NET: significant activity
[10]
  effect on M4, fold-shift selectivity: neither 22a nor 27b showed any significant effect
[11]
  effect on M3, fold-shift selectivity: neither 22a nor 27b showed any significant effect
[12]
  effect on M2, fold-shift selectivity: neither 22a nor 27b showed any significant effect
[13]
  effect on M1, fold-shift selectivity: neither 22a nor 27b showed any significant effect
[16]; of the 68 targets
  number of targets with modest activities: 11 targets

## O=C1C(=O)N(Cc2ccc(-c3ccccc3)cc2F)c2ccc(OC(F)(F)F)cc21 [compound 11]
[8]
  M5 PAM activity (in words): loss in both potency and efficacy

## CC1CCCN(COc2ccc3c(c2)C(=O)C(=O)N3Cc2ccc(-c3ccccc3)cc2)C1 (centres unmarked) [10ee]
[7]
  ability to potentiate an EC20 of ACh: did decrease the ACh EC20

## O=C1C(=O)N(Cc2ccc(Oc3ccccc3)cc2)c2ccc(OC(F)(F)F)cc21 [compound 5]
[1]; vs. M1–M4
  pEC50: < 4.52
[2]; vs. M1–M4
  pEC50: < 4.52
[3]
  logP: > 4.5
[4]; vs. M1–M4
  pEC50: < 4.52
[5]
  solubility: limited solubility
[6]; vs. M1–M4
  pEC50: < 4.52
[16]; of 68 targets, 10 µM
  number of targets with significant activity (>50% inhibition at 10 µM): 32 targets

## Cn1cc(-c2ccc(CN3C(=O)C(=O)c4ccccc43)c(F)c2)cn1 [compound 2]
[1]; PAM
  pEC50: 6.08
[2]; vs. M2–M5
  pEC50: < 4.52
[17]
  pEC50: < 4.52
[4]; vs. M2–M5
  pEC50: < 4.52
[6]; vs. M2–M5
  pEC50: < 4.52

## O=C1C(=O)N(Cc2ccc(-c3ccccc3)cc2)c2ccc(OCCN3CCCC3)cc21 [10kk]
[7]
  ability to potentiate an EC20 of ACh: did decrease the ACh EC20

## O=C1C(=O)N(Cc2c(F)cc(-c3ccccc3)cc2F)c2ccc(OC(F)(F)F)cc21 [compound 12]
[8]
  M5 PAM activity (in words): loss in both potency and efficacy
